Results as given in ChEMBL document CHEMBL1932933, “A small chemical library of 2-aminoimidazole derivatives as BACE-1 inhibitors: Structure-based design, synthesis, and biological evaluation” (Eur J Med Chem, 2012).
One block for each compound: values may come before it.

Columns and labels:
[1] = Inhibition of BACE1 in chicken primary telencephalon neurons assessed as reduction of amyloid beta40 secretion after 24 hrs by ELISA; parameters: species or system Gallus gallus
Outline: (§1)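 Aβ secretion from neurons after 24 h of inhibitor treatment. Data were corrected for mean neuron viability from an MTT reduction assay run after 24 h of treatment. Values are the mean of three independent experiments.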

[2] = Inhibition of BACE1 in chicken primary telencephalon neurons assessed as reduction of amyloid beta42 secretion after 24 hrs by ELISA; parameters: species or system Gallus gallus; outline: as §1
Beta-secretase 1 [3] = target: T1, Beta-secretase 1 (Homo sapiens, UniProt P56817); assay: Inhibition of BACE1 using methoxycoumarin-Ser-Glu-Val-Asn-Leu-Asp-Ala-Glu-Phe-Lys-dinitrophenyl as substrate preincubated 1 hr before substrate addition measured after 15 mins by FRET assay
T1 sequence (P56817 whole entry): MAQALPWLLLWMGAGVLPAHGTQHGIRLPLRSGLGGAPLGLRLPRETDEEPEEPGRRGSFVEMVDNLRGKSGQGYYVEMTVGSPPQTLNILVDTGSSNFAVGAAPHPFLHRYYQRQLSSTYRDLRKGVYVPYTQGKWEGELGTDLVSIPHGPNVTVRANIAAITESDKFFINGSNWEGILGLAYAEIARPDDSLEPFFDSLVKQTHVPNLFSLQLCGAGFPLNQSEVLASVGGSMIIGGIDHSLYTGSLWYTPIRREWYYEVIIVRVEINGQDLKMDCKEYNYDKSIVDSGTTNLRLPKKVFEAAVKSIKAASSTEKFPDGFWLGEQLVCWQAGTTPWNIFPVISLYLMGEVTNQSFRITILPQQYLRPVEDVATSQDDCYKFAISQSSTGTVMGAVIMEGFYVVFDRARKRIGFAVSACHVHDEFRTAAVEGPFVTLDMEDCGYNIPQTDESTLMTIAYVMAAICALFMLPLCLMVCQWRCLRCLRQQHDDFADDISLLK

[4] = Inhibition of BACE1 in chicken primary telencephalon neurons assessed as reduction of amyloid beta38 secretion after 24 hrs by ELISA; parameters: species or system Gallus gallus; outline: as §1
[5] = Permeability of the compound by PAMPA; format: ADME; conditions: read-out: permeability
[6] = Cytotoxicity against chicken primary telencephalon neurons at 25 uM after 24 hrs by MTT assay; parameters: species or system Gallus gallus
[7] = Solubility of the compound; format: physicochemical
[8] = Cytotoxicity against chicken primary telencephalon neurons at 50 uM after 24 hrs by MTT assay; parameters: species or system Gallus gallus
Beta-secretase 1 [9] = target: T1, Beta-secretase 1; assay: Inhibition of BACE1 using methoxycoumarin-Ser-Glu-Val-Asn-Leu-Asp-Ala-Glu-Phe-Lys-dinitrophenyl as substrate at 100 uM preincubated 1 hr before substrate addition measured after 15 mins by FRET assay
[10] = Gallus gallus, 24 h, read-out: IC50

IC50 [1]: Not Active | IC50 [2]: Not Active | IC50 (Beta-secretase 1 [3]): 5.95 µM | IC50 [4]: Not Active | Papp [5]: 4 ×10⁻⁶ cm/s
SMILES: Nc1nc(Cc2ccc(-c3cccc4oc5ccccc5c34)cc2)cn1Cc1ccccc1Cl

Papp [5]: 0.3 ×10⁻⁶ cm/s
SMILES: CCn1cc(C(=O)O)c(=O)c2cc(F)c(N3CCNCC3)nc21 [ENOXACIN]

Papp [5]: 0.9 ×10⁻⁶ cm/s
SMILES: Cn1c(=O)c2c(ncn2C)n(C)c1=O [CAFFEINE]

IC50 [1, 10]: 23 µM | IC50 [2, 10]: 19 µM | IC50 (Beta-secretase 1 [3]): 7.4 µM | IC50 [4, 10]: 15 µM | Papp [5]: 4 ×10⁻⁶ cm/s
SMILES: COc1cc(OC)cc(-c2ccc(Cc3cn(Cc4ccc(F)cc4)c(N)n3)cc2)c1
Activity [6]: Toxic

IC50 [1]: Not Active | IC50 [2]: Not Active | IC50 (Beta-secretase 1 [3]): 5.59 µM | solubility [7]: Insoluble | IC50 [4]: Not Active
SMILES: Nc1nc(Cc2ccc(-c3ccc(C(F)(F)F)cc3)cc2)cn1Cc1cc(F)cc(F)c1

IC50 [1, 10]: 35 µM | IC50 [2, 10]: 27 µM | IC50 (Beta-secretase 1 [3]): 7.32 µM | IC50 [4, 10]: 33 µM | Papp [5]: 3.2 ×10⁻⁶ cm/s
SMILES: COc1cc(OC)cc(-c2ccc(Cc3cn(Cc4cc(F)cc(F)c4)c(N)n3)cc2)c1
Activity [8]: Toxic

Papp [5]: 0.4 ×10⁻⁶ cm/s
SMILES: CN1C(C(=O)Nc2ccccn2)=C(O)c2ccccc2S1(=O)=O [PIROXICAM]

Papp [5]: 11.5 ×10⁻⁶ cm/s
SMILES: CN(C)CCCN1c2ccccc2Sc2ccccc21 [PROMAZINE]

inhibition (Beta-secretase 1 [9]): 19.6%
SMILES: Nc1nc(Cc2ccccc2)cn1Cc1ccccc1
